Laboratory results taken from ChEMBL document CHEMBL1772981, “Discovery of 2-arylbenzoxazoles as upregulators of utrophin production for the treatment of Duchenne muscular dystrophy” (J Med Chem, 2011).
≈ marks a conversion by molar mass, not a printed value. Values belong to the molecule of their own block, whether it stands above or below them.

Key:
Mus musculus [1] = organism: Mus musculus; assay: Activation of UTRN promoter in mouse H2K cells assessed as upregulation of UTRN production after 48 hrs by luciferase reporter linked assay; assay type: functional, cell-based; details: Mus musculus, H2K, 48 h
Procedure, shortened: (§1)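 H2K myoblasts stably carrying a utrophin (UTRN) promoter–luciferase reporter were plated 24 h before dosing and exposed to compound for 48 h. Luciferase was read by luminescence (Steady-Glo). The primary screen was at 10 μM and the secondary at six concentrations for EC50, both in triplicate. Non-EC50 values are % of the reference upregulator's maximum, given with the concentration at maximum.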

Mus musculus [2] = organism: Mus musculus; assay: Activation of UTRN promoter in mouse H2K cells assessed as upregulation of UTRN production at 10 uM after 48 hrs by luciferase reporter linked assay; assay type: functional; procedure, shortened: as §1
Mus musculus [3] = organism: Mus musculus; assay: Activation of UTRN promoter in mouse H2K cells assessed as upregulation of UTRN production at 10 uM after 72 hrs by RT-PCR analysis; assay type: functional
Procedure, shortened: (§2)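 H2K cells were seeded at 25000 per well, left 24 h, then dosed for 72 h in 1% DMSO final. Total RNA was extracted and reverse transcribed. qPCR used an amplicon spanning the UTRN exon 3–4 boundary, with β-actin as the endogenous control, and was quantified by ΔΔCT. Values are % UTRN relative to DMSO control (=100), with P value.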

Mus musculus [4] = assay: Cmax in CD1 mouse at 10 mg/kg, ip; assay type: ADME, organism-based; design: dose 10 mg/kg, route intraperitoneal; details: in vivo
Procedure, shortened: (§3)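 Male CD1 mice were dosed i.p. at 10 mg/kg in 95% PBS containing 0.1% Tween 20 and 5% DMSO. Plasma was sampled at 5–360 or 5–480 min. AUC is in μg.min/mL. Half-life was not calculated where the log concentration–time plot lacked a linear region of at least three points.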

[5] = Aqueous solubility of the compound by turbidimetry; assay type: physicochemical; details: buffer
Procedure, shortened: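 Turbidimetric aqueous solubility, reported as the final test compound concentration.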

[6] = Half life in mouse liver microsomes; assay type: ADME, Microsome
Mus musculus [7] = assay: Tmax in CD1 mouse at 10 mg/kg, ip; assay type: ADME, organism-based; design: dose 10 mg/kg, route intraperitoneal; details: in vivo; procedure, shortened: as §3
Mus musculus [8] = assay: Half life in CD1 mouse at 10 mg/kg, ip; assay type: ADME, organism-based; design: dose 10 mg/kg, route intraperitoneal; details: in vivo; procedure, shortened: as §3
Mus musculus [9] = assay: AUC in CD1 mouse at 10 mg/kg, ip; assay type: ADME, organism-based, Plasma; design: dose 10 mg/kg, route intraperitoneal; details: in vivo; procedure, shortened: as §3
[10] = Half life in human liver microsomes; assay type: ADME, Microsome
Mus musculus [11] = organism: Mus musculus; assay: Activation of UTRN promoter in mouse H2K cells assessed as upregulation of UTRN production at 3 uM after 48 hrs by luciferase reporter linked assay; assay type: functional; procedure, shortened: as §1
Mus musculus [12] = organism: Mus musculus; assay: Activation of UTRN promoter in mouse H2K cells assessed as upregulation of UTRN production at 3 uM after 72 hrs by RT-PCR analysis; assay type: functional; procedure, shortened: as §2

Compound: Cc1ccc(-c2nc3cc(NC(=O)C(C)C)ccc3o2)cc1
Activity (Mus musculus [2]): 95%

Compound: Cc1cc2nc(-c3ccc(N)cc3O)oc2cc1C
Activity (Mus musculus [3]): 144.8%
Cmax (Mus musculus [4]): 10.9 ng/mL
solubility kinetic [5]: 1 µM (≈ 0.254 µg/mL)
half-life [6]: 22 min
Tmax (Mus musculus [7]): 5 min
EC50 (Mus musculus [1]): 700 nM
t1/2 (Mus musculus [8]): 40.9 min
AUC (Mus musculus [9]): 0.6 µg·min/mL

Compound: CC(C)C(=O)Nc1ccc2oc(-c3ccc(Cl)cc3)nc2c1
half-life [10]: 286 min
Cmax (Mus musculus [4]): 2807 ng/mL
solubility kinetic [5]: 3 µM (≈ 0.944 µg/mL)
half-life [6]: 19.3 min
Tmax (Mus musculus [7]): 15 min
EC50 (Mus musculus [1]): 400 nM
t1/2 (Mus musculus [8]): 136 min
AUC (Mus musculus [9]): 229 µg·min/mL

Compound: CC(C)S(=O)(=O)Nc1ccc2oc(-c3ccc(Cl)cc3)nc2c1
EC50 (Mus musculus [1]): > 30000 nM

Compound: CC(C)CNc1ccc2oc(-c3ccc(Cl)cc3)nc2c1
EC50 (Mus musculus [1]): > 30000 nM

Compound: C[C@H](N)C(=O)Nc1ccc2oc(-c3ccc(Cl)cc3)nc2c1
Activity (Mus musculus [11]): 35%

Compound: CC(C)C(=S)Nc1ccc2oc(-c3ccc(Cl)cc3)nc2c1
EC50 (Mus musculus [1]): > 30000 nM

Compound: CC(C)C(=O)Nc1ccc2[nH]c(-c3ccc(Cl)cc3)nc2c1
EC50 (Mus musculus [1]): 10000 nM

Compound: CC(C)c1ccc2oc(-c3ccc(N)cc3O)nc2c1
EC50 (Mus musculus [1]): 1000 nM

Compound: Nc1ccc2oc(-c3ccc(Cl)c(Cl)c3)nc2c1
Activity (Mus musculus [11]): 107%

Compound: CCC(=O)Nc1ccc2oc(-c3ccc(Cl)cc3)nc2c1
Activity (Mus musculus [11]): 85%

Compound: CCCC(=O)Nc1ccc2oc(-c3ccccc3)nc2c1
EC50 (Mus musculus [1]): 3000 nM

Compound: CC(C)C(=O)Nc1ccc2oc(-c3ccccc3)nc2c1
EC50 (Mus musculus [1]): 800 nM

Compound: CCCCC(=O)Nc1ccc2oc(-c3ccccc3)nc2c1
Activity (Mus musculus [2]): 69%

Compound: O=C(Nc1ccc2oc(-c3ccc(Cl)cc3)nc2c1)c1ccccc1
EC50 (Mus musculus [1]): > 30000 nM

Compound: COc1ccc(-c2nc3cc(NC(=O)C(C)C)ccc3o2)cc1
Activity (Mus musculus [2]): 132%

Compound: CCN(CC)c1ccc(-c2nc3cc(NC(=O)C(C)C)ccc3o2)cc1
Activity (Mus musculus [2]): 12%

Compound: CC(C)C(=O)Nc1ccc2oc(-c3ccc(C(F)(F)F)cc3)nc2c1
Activity (Mus musculus [2]): 22%

Compound: CC(C)C(=O)Nc1ccc2oc(-c3ccc(F)cc3)nc2c1
half-life [6]: 16.1 min
EC50 (Mus musculus [1]): 900 nM

Compound: CC(C)C(=O)Nc1ccc2oc(-c3ccccc3Cl)nc2c1
EC50 (Mus musculus [1]): 1100 nM

Compound: CC(C)C(=O)Nc1ccc2oc(-c3cccc(Cl)c3Cl)nc2c1
EC50 (Mus musculus [1]): 10000 nM

Compound: CC(C)C(=O)Nc1ccc2oc(-c3ccc(Cl)cc3Cl)nc2c1
Activity (Mus musculus [2]): 53%

Compound: CC(C)C(=O)Nc1ccc2nc(-c3ccc(Cl)cc3)oc2c1
EC50 (Mus musculus [1]): 3000 nM

The next lines start with results.

EC50 (Mus musculus [1]): 3000 nM
Compound: CC(=O)Nc1ccc2oc(-c3ccccc3)nc2c1

EC50 (Mus musculus [1]): > 30000 nM
Compound: CC(C)C(=O)N(C)c1ccc2oc(-c3ccc(Cl)cc3)nc2c1

EC50 (Mus musculus [1]): > 30000 nM
Compound: CC(C)NC(=O)c1ccc2oc(-c3ccc(Cl)cc3)nc2c1

half-life [6]: 13 min
EC50 (Mus musculus [1]): 900 nM
Compound: CCC(=O)c1ccc2oc(-c3ccc(Cl)cc3)nc2c1

EC50 (Mus musculus [1]): 1200 nM
Compound: CC(C)C(=O)Nc1ccc2sc(-c3ccc(Cl)cc3)nc2c1

EC50 (Mus musculus [1]): > 30000 nM
Compound: CC(C)C(=O)Nc1ccc2oc(-c3ccc(Cl)cc3)cc2c1

EC50 (Mus musculus [1]): 3500 nM
Compound: Nc1ccc(-c2nc3cc(N)ccc3o2)c(O)c1

EC50 (Mus musculus [1]): 1500 nM
Compound: CC(C)C(=O)Nc1ccc2oc(-c3ccc(Cl)c(Cl)c3)nc2c1
Activity (Mus musculus [12]): 128.2%

EC50 (Mus musculus [1]): 800 nM
Compound: CCC(=O)Nc1ccc2oc(-c3ccccc3)nc2c1

EC50 (Mus musculus [1]): > 30000 nM
Compound: O=C(Nc1ccc2oc(-c3ccccc3)nc2c1)c1ccccc1

EC50 (Mus musculus [1]): 3500 nM
Compound: CCCC(=O)Nc1ccc2oc(-c3ccc(Cl)cc3)nc2c1

EC50 (Mus musculus [1]): 5000 nM
Compound: O=C(Cc1ccccc1)Nc1ccc2oc(-c3ccc(Cl)cc3)nc2c1

EC50 (Mus musculus [1]): > 30000 nM
Compound: O=C(CCc1ccccc1)Nc1ccc2oc(-c3ccc(Cl)cc3)nc2c1

EC50 (Mus musculus [1]): 4500 nM
Compound: CC(C)C(=O)Nc1ccc2oc(-c3cccc(Cl)c3)nc2c1

EC50 (Mus musculus [1]): > 30000 nM
Compound: CC(C)C(=O)Nc1ccc2oc(-c3cc(Cl)ccc3Cl)nc2c1

EC50 (Mus musculus [1]): > 30000 nM
Compound: Cc1ccc(-c2nc3c(NC(=O)C(C)C)cccc3o2)cc1

EC50 (Mus musculus [1]): > 30000 nM
Compound: CC(C)C(=O)Nc1cc2oc(-c3ccc(Cl)cc3)nc2cc1Cl

EC50 (Mus musculus [1]): > 30000 nM
Compound: CC(C)C(=O)Nc1ccc2nc(-c3cccc(Cl)c3Cl)oc2c1
